In article PMC4086711 (European journal of pain (London, England), 2011):
Structures can show the parent of a compound that is named as a salt.

Legend:
MOR = experiment: Ca2+ mobilization; assay type: cell-based; conditions: agonist; HEK-293 with chimeric G-protein delta6-Gqi4-myr
Procedure, shortened: (§1)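 HEK-293 cells stably expressing the receptor, grown in DMEM with 10% FCS at 37 °C in 7% CO2, were transiently transfected with Δ6-Gqi4-myr (100 ng per 60,000 cells). After one day, cells were loaded with Ca2+ dye for 60 min and stimulated with increasing ligand concentrations to give dose–response curves and EC50. Each experiment was run at least three times in triplicate; values are means ± SEM.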

KOR = experiment: Ca2+ mobilization; assay type: cell-based; conditions: agonist; HEK-293 with chimeric G-protein delta6-Gqi4-myr
Procedure, shortened: as §1

Structure (SMILES): COC(=O)N1CCN(C(=O)Cc2ccc(Cl)c(Cl)c2)C(CN2CCCC2)C1 (centres unmarked) [GR89, 696, 4-[(3,4-Dichlorophenyl)acetyl]-3-(1-pyrrolidinylmethyl)-1-piperazine-carboxylic acid methyl ester fumarate]
- pEC50 (M) / MOR (MOR): 7.2 ± 0.2 pEC50 (M)
- pEC50 (M) / KOR (KOR): 10.1 ± 0.2 pEC50 (M)
